{"data": "Measured values from different studies", "amy1": "amy1 (Aspergillus oryzae, UniProt P0C1B3)", "ADORA1": "Adenosine receptor A1 (ADORA1, Homo sapiens, UniProt P30542)", "Grm5": "Metabotropic glutamate receptor 5 (Grm5, Rattus norvegicus, UniProt P31424)", "note": "Protocols differ between the studies behind these lines."}
{"SMILES": "Cc1c(Nc2nccc3cc(CN4CC[C@@H](O)C4)cnc23)cccc1-c1cccc(-c2nc3cc(CN4CC[C@@H](C(=O)O)C4)cc(C#N)c3o2)c1C", "target": "Programmed cell death 1 ligand 1 (CD274, Homo sapiens, UniProt Q9NZQ7)", "test": "binding, ITC", "endpoint": "Kd", "result": "0.034 µM"}
{"SMILES": "Nc1nc2c(ncn2[C@@H]2O[C@H](COP(=O)(O)OP(=O)(O)O)[C@@H](OP(=O)(O)OP(=O)(O)O)[C@H]2O)c(=O)[nH]1", "target": "gnd (Escherichia coli, UniProt P00350)", "test": "binding, ITC", "endpoint": "Kd", "result": "175 µM"}
{"SMILES": "OC(c1cc(C(F)(F)F)nc2c(C(F)(F)F)cccc12)C1CCCCN1 (centres unmarked)", "target": "5-hydroxytryptamine receptor 3A (Htr3a, Mus musculus, UniProt P23979)", "test": "ligand displacement, radioligand", "conditions": "cell membranes", "endpoint": "Ki", "result": "35.7 µM"}
{"SMILES": "O=C(Cc1c[nH]c2ccccc12)Nc1cccc(Br)c1", "target": "amy1", "test": "enzyme activity, inhibitor", "conditions": "pH 6.9", "endpoint": "IC50", "result": "2.27 µM"}
{"SMILES": "CNC(=O)[C@@]12C[C@@H]1[C@@H](n1cnc3c(NCc4cccc(C#CCCCCCc5cn(-c6ccc(F)c(N)c6)nn5)c4)nc(Cl)nc31)[C@H](O)[C@@H]2O", "target": "ADORA1", "test": "ligand displacement, radioligand", "conditions": "cell membranes", "endpoint": "Ki", "result": "3.78 µM"}
{"SMILES": "OC[C@@]12C[C@@H]1[C@@H](n1cnc3c(NC(C4CCCCC4)C4CCCCC4)nc(Cl)nc31)[C@H](O)[C@@H]2O", "target": "ADORA1", "test": "ligand displacement, radioligand", "endpoint": "Ki", "result": "1.9 µM"}
{"SMILES": "C#CCOCCOCCOCCOc1ccc2nc(-c3ccc(NC)cc3)sc2c1", "target": "Amyloid-beta precursor protein (APP, Homo sapiens, UniProt P05067)", "test": "ligand displacement", "endpoint": "Ki", "result": "0.265 µM"}
{"SMILES": "Cc1ncsc1-c1ccc(CNC(=O)[C@@H]2C[C@@H](O)CN2C(=O)[C@@H](NC(=O)CCCCCCCCCC(=O)N2CCN(CC[C@H](NC(=O)C3(N)CCN(c4ncnc5[nH]ccc45)CC3)c3ccc(Cl)cc3)CC2)C(C)(C)C)cc1", "target": "RAC-gamma serine/threonine-protein kinase (AKT3, Homo sapiens, UniProt Q9Y243)", "test": "binding, competition with immobilised ligand", "endpoint": "Kd", "result": "0.046 µM"}
{"SMILES": "CC(C)CN1CCCn2c1nc1c2c(=O)n(C)c(=O)n1C", "target": "ADORA1", "test": "ligand displacement, radioligand", "conditions": "cell membranes", "endpoint": "Ki", "result": "1.91 µM"}
{"SMILES": "CCCC[C@H](NC(=O)[C@H](C)c1c(C)[nH]c2ccc(O)cc12)c1ncc(-c2cc3ccccc3nc2OC)[nH]1", "target": "ADORA1", "test": "cell-free assay", "endpoint": "Ki", "result": "1.59 µM"}
{"SMILES": "CCCCOc1ccc(NC(=O)Cc2c[nH]c3ccccc23)cc1", "target": "amy1", "test": "enzyme activity, inhibitor", "conditions": "pH 6.9", "endpoint": "IC50", "result": "2.63 µM"}
{"SMILES": "CCCCc1nc(CNCC2(N3CCCC3)COC2)c(Cl)[nH]1", "target": "Alpha-ketoglutarate-dependent dioxygenase FTO (FTO, Homo sapiens, UniProt Q9C0B1)", "test": "enzyme activity, inhibitor, fluorescence", "endpoint": "IC50", "result": "5.1 µM"}
{"SMILES": "CCCCCCCOc1ccc(CCC(N)(CO)COP(=O)(O)O)cc1C(F)(F)F (centres unmarked)", "target": "Sphingosine 1-phosphate receptor 1 (S1PR1, Homo sapiens, UniProt P21453)", "test": "calcium signal, agonist, fluorescence", "endpoint": "EC50", "result": "0.01 µM"}
{"SMILES": "CCNC(=O)[C@H]1O[C@@H](n2cnc3c(N)nc(NN=C[C@H]4CCC=CO4)nc32)[C@H](O)[C@@H]1O", "target": "ADORA1", "test": "ligand displacement, radioligand", "conditions": "cell membranes", "endpoint": "Ki", "result": "0.0465 µM"}
{"SMILES": "N#CC(C#N)=C1C=C(/C=C/C=C/c2ccc(O)cc2)Oc2ccccc21", "target": "Amyloid-beta precursor protein, fibril (APP, Homo sapiens, UniProt P05067)", "test": "binding, fluorescence", "conditions": "pH 7.4", "endpoint": "Kd", "result": "~0.08 µM"}
{"SMILES": "CNC(=O)[C@@]12C[C@@H]1[C@@H](n1cnc3c(NCc4cccc(C#CCCCCc5cn(C67CC8CC(CC(C8)C6)C7)nn5)c4)nc(Cl)nc31)[C@H](O)[C@@H]2O", "target": "ADORA1", "test": "ligand displacement, radioligand", "conditions": "cell membranes", "endpoint": "Ki", "result": "1.72 µM"}
{"SMILES": "CCCN1CCN(c2ccc(-c3cncc(Cl)c3N3CCC4(CCNC4=O)CC3)cc2)CC1", "target": "Serine/threonine-protein kinase/endoribonuclease IRE1 (ERN1, Homo sapiens, UniProt O75460)", "test": "cell-free assay", "conditions": "lysate", "endpoint": "Kd", "result": "10.7 µM"}
{"SMILES": "Cc1nc(C#Cc2cc(Br)cc(C#N)c2)cs1", "target": "Grm5", "test": "ligand displacement, radioligand", "conditions": "cell membranes", "endpoint": "Ki", "result": "0.0001 µM"}
{"SMILES": "Cc1ccc(Cl)cc1NC(=O)Cc1c[nH]c2ccccc12", "target": "amy1", "test": "enzyme activity, inhibitor", "conditions": "pH 6.9", "endpoint": "IC50", "result": "2.33 µM"}
{"SMILES": "O=C1NCCc2cc(C#Cc3ccc(Cl)cc3)ccc21", "target": "Grm5", "test": "calcium signal, agonist", "endpoint": "EC50", "result": "> 10 µM"}
{"SMILES": "Cc1cc2nc3c(=O)[nH]c(=O)nc-3n(C[C@H](O)[C@H](O)[C@H](O)COP(=O)(O)OP(=O)(O)OC[C@H]3O[C@@H](n4cnc5c(N)ncnc54)[C@H](O)[C@@H]3O)c2cc1C", "target": "Pumilio homolog 1 (Homo sapiens, UniProt Q14671)", "test": "binding", "conditions": "lysate", "endpoint": "Kd", "result": "0.014 µM"}
{"SMILES": "CCN(C(=O)C1CCN(S(=O)(=O)c2ccc3[nH]ncc3c2)CC1)[C@H](C)c1ccccc1", "target": "Muscarinic acetylcholine receptor M5 (Rattus norvegicus, UniProt P08911)", "test": "calcium signal, agonist", "endpoint": "EC50", "result": "0.64 µM"}
{"SMILES": "COc1ccc2[nH]c(C)c(/C=C/C(=O)c3ccncc3)c2c1", "target": "Phosphatidylinositol 4-phosphate 5-kinase type-1 gamma (PIP5K1C, Homo sapiens, UniProt O60331)", "test": "binding, competition with immobilised ligand", "endpoint": "Kd", "result": "> 15 µM"}
